Experimental data taken from ChEMBL document CHEMBL2440032, “Synthesis of sterically encumbered 11β-aminoprogesterone derivatives and evaluation as 11β-hydroxysteroid dehydrogenase inhibitors and mineralocorticoid receptor antagonists” (Bioorg Med Chem, 2013).
pEC50, pIC50: −log10 of the molar value. Calls of active or inactive are those of the source. The calls are words filed in the database; no cut-off is given here.

Legend:
[1] = biological target: T1, 11-beta-hydroxysteroid dehydrogenase 1 (Homo sapiens, UniProt P28845); experiment: Inhibition of human recombinant 11beta-HSD1 expressed in HEK293 cells assessed as inhibition of [1,2,-3H]-cortisone to [3H]cortisol preincubated at 10 uM for 10 mins before substrate addition by scintillation counting; type: cell-based
How it was run: (§1)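 Lysates of HEK-293 cells expressing human 11βHSD1, in buffer with 1 mM MgCl2, 250 mM sucrose and 20 mM Tris–HCl pH 7.4, sonicated and used at once. Incubated 10 min at 37 °C with 200 nM [1,2-3H]cortisone and 500 µM NADPH. Stopped with excess unlabeled cortisone/cortisol in methanol, then TLC separation and scintillation counting for substrate conversion. Three independent experiments.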
Target sequence in this assay (P28845 whole entry, looked up): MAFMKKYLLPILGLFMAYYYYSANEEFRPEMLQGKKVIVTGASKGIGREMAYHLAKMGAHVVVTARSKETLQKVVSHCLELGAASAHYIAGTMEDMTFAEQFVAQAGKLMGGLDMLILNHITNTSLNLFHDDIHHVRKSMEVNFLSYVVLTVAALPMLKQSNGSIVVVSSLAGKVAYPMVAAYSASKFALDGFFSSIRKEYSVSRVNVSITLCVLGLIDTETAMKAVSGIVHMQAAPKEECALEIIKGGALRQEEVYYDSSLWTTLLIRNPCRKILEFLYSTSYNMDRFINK

[2] = biological target: T2, 11-beta-hydroxysteroid dehydrogenase type 2 (Homo sapiens, UniProt P80365); experiment: Inhibition of human recombinant 11beta-HSD2 expressed in HEK293 cells assessed as inhibition of [1,2,6,7-3H]-cortisol to [3H]cortisone preincubated for 10 mins before substrate addition by scintillation counting; type: cell-based
T2 sequence (P80365 whole entry): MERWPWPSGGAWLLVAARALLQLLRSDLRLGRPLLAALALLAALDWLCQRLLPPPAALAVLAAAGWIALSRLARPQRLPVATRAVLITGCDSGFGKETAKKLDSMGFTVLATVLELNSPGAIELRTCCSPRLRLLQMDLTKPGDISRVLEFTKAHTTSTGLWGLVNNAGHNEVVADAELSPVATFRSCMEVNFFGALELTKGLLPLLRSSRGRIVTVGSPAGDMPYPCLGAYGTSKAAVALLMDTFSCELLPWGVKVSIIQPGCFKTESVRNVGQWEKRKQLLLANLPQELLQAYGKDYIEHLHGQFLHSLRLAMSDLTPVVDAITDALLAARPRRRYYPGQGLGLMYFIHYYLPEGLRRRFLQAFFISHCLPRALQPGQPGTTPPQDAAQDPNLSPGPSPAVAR

[3] = biological target: T3, Mineralocorticoid receptor (Homo sapiens, UniProt P08235); experiment: (§2) Antagonist activity at human recombinant mineralocorticoid receptor expressed in HEK-293 cells after 24 hrs assessed as inhibition of aldosterone-induced receptor activity by […]; type: cell-based, HEK293
T3 sequence (P08235 whole entry): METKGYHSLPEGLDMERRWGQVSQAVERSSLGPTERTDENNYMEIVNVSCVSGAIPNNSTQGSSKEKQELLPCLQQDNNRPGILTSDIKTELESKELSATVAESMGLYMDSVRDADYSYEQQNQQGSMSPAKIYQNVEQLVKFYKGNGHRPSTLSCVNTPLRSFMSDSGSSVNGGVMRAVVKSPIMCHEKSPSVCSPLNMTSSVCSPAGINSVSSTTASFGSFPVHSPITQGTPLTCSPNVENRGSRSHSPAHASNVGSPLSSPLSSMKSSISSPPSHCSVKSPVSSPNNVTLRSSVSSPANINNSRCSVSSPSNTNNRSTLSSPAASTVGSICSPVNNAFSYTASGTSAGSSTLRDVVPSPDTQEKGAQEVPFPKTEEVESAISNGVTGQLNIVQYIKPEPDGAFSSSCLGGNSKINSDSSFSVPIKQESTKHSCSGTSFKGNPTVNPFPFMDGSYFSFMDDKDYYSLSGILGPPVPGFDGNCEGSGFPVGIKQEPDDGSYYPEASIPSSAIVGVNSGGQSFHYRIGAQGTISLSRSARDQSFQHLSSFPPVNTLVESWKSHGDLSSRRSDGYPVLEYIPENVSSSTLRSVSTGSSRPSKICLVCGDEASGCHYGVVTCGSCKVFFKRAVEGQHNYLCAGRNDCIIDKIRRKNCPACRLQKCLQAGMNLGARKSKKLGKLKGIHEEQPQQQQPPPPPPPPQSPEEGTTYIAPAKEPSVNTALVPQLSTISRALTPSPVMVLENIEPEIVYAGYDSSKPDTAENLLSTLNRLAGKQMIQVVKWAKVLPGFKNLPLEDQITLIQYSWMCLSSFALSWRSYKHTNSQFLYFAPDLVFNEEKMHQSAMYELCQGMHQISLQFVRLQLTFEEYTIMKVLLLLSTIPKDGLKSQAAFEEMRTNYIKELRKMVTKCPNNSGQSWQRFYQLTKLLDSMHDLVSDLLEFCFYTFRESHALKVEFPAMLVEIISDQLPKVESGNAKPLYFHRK
How it was run: (§3)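 HEK-293 cells, 150,000 per well, plated for 24 h, then calcium-phosphate transfected with pMMTV-lacZ β-galactosidase reporter, pCMV-LUC luciferase control and human MR plasmid. Cells were washed with charcoal-treated DMEM containing 10% FBS, then exposed to a range of compound concentrations with or without 10 nM aldosterone. Readout was β-galactosidase normalized to luciferase, relative to vehicle. Three independent experiments.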

[4] = biological target: T4, Mineralocorticoid receptor (Homo sapiens) (UniProt P08235); experiment: (§4) Transactivation of human recombinant mineralocorticoid receptor expressed in HEK-293 cells after 24 hrs […]; type: cell-based; settings: HEK293; how it was run: as §3
T4 sequence (whole entry): T3 sequence (P08235 whole entry)

[5] = biological target: T1, 11-beta-hydroxysteroid dehydrogenase 1; experiment: Inhibition of human recombinant 11beta-HSD1 expressed in HEK293 cells assessed as inhibition of [1,2,-3H]-cortisone to [3H]cortisol preincubated for 10 mins before substrate addition by scintillation counting; type: cell-based; how it was run: as §1
Target sequence in this assay (P28845 whole entry): as the sequence (P28845 whole entry, looked up) above

[6] = biological target: T4, Mineralocorticoid receptor (Homo sapiens); experiment: as §2; type: cell-based; settings: HEK293; how it was run: as §3
[7] = biological target: T3, Mineralocorticoid receptor; experiment: as §4; type: cell-based, HEK293; how it was run: as §3
[8] = biological target: T3, Mineralocorticoid receptor; experiment: Transactivation of wild-type human recombinant mineralocorticoid receptor expressed in COS7 cells after 24 hrs by luciferase reporter gene assay; type: cell-based, COS-7

SMILES	inhibition [1]	pIC50 [2]	other results
CC(=O)[C@H]1CC[C@H]2[C@@H]3CCC4=CC(=O)CC[C@]4(C)[C@H]3[C@@H](NC[C@H]3COC(C)(C)N3C(=O)OC(C)(C)C)C[C@]12C	< 70%	5.23	
CC(=O)[C@H]1CC[C@H]2[C@@H]3CCC4=CC(=O)CC[C@]4(C)[C@H]3[C@@H](NS(=O)(=O)c3ccccc3[N+](=O)[O-])C[C@]12C			pIC50 [3]: 4.96; Activity [4]: inactive
CC(=O)[C@H]1CC[C@H]2[C@@H]3CCC4=CC(=O)CC[C@]4(C)[C@H]3[C@@H](N)C[C@]12C [11BETA-AMINOPROGESTERONE]		5.66	
CC(=O)[C@H]1CC[C@H]2[C@@H]3CCC4=CC(=O)CC[C@]4(C)[C@H]3[C@@H](NC[C@@H](CO)NC(=O)OC(C)(C)C)C[C@]12C	< 70%	5.38	
CCOC(=O)/C(CN[C@H]1C[C@]2(C)[C@@H](C(C)=O)CC[C@H]2[C@@H]2CCC3=CC(=O)CC[C@]3(C)[C@H]21)=N\O	> 70%	5.98	pIC50 [5]: 6.19
CC(=O)[C@H]1CC[C@H]2[C@@H]3CCC4=CC(=O)CC[C@]4(C)[C@H]3[C@@H](NC[C@@H](N)C(=O)O)C[C@]12C			inhibition [6]: inactive; pEC50 [7]: 5.39
CC(=O)[C@H]1CC[C@H]2[C@@H]3CCC4=CC(=O)CC[C@]4(C)[C@H]3[C@@H](O)C[C@]12C [11BETA-HYDROXYPROGESTERONE]	> 70%		pEC50 [8]: 7.30; inhibition [6]: inactive; pEC50 [7]: 4.85; pIC50 [5]: 5.94
CC(=O)[C@H]1CC[C@H]2[C@@H]3CCC4=CC(=O)CC[C@]4(C)[C@H]3[C@@H](N=[N+]=[N-])C[C@]12C [11BETA-AZIDOPROGESTERONE]			pIC50 [3]: 5.46; Activity [4]: inactive
CC(=O)[C@H]1CC[C@H]2[C@@H]3CCC4=CC(=O)CC[C@]4(C)[C@H]3[C@H](O)C[C@]12C	> 70%		pIC50 [5]: 6.20

More lines, main results first:

inhibition [1]	pIC50 [2]	SMILES	other results
< 70%	5.17	CC(=O)[C@H]1CC[C@H]2[C@@H]3CCC4=CC(=O)CC[C@]4(C)[C@H]3[C@@H](NC[C@H](N)C(=O)O)C[C@]12C	
	5.62	CC(=O)[C@H]1CC[C@H]2[C@@H]3CCC4=CC(=O)CC[C@]4(C)[C@H]3[C@@H](NCC(=O)OC(C)(C)C)C[C@]12C	
	5.57	CC(=O)[C@H]1CC[C@H]2[C@@H]3CCC4=CC(=O)CC[C@]4(C)[C@H]3[C@@H](NCC(=O)O)C[C@]12C	
